Source: ChEMBL document CHEMBL1158040, “Biological activities and 3D QSAR studies of a series of Delisea pulchra (cf. fimbriata) derived natural products” (J Nat Prod, 2006)
pIC50: −log10 of the molar value. In brackets after ≈: the same amount, converted by molar mass. Activity calls are given as the source filed them. No cut-off for these calls is given here.

Columns and labels:
Monocyte [1] = assay: Inhibition of IL1 biosynthesis in human monocytes; format: functional, cell-based
P388 = assay: Cytotoxicity against mouse P388 cells; format: functional; details: read-out: ED50 (the source's name)
[2] = Cytotoxicity against human Col1 cells; format: functional; details: read-out: ED50 (the source's name)
Escherichia coli [3] = assay: Antimicrobial activity against Escherichia coli at 5 ug; format: functional, organism-based
Outline: (§1)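 Direct bioautography: each compound is spotted onto TLC plates and the solvent evaporated. The test organism is then grown directly on the plate. Growth inhibition is scored at the spot as active (+) or very active (++). Where a number is given, it is the radius in mm of the inhibition zone around the spot.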

[4] = Cytotoxicity against human U373 cells; format: functional, U-373MG ATCC; details: U373 MG, read-out: ED50 (the source's name)
Escherichia coli [5] = assay: Antimicrobial activity against Escherichia coli at 10 ug; format: functional, organism-based; outline: as §1
[6] = Cytotoxicity against human BCA1 cells; format: functional; details: read-out: ED50 (the source's name)
Bacillus subtilis [7] = assay: Antimicrobial activity against Bacillus subtilis at 1 ug; format: functional, organism-based; outline: as §1
ZR-75-1 = assay: Cytotoxicity against human ZR-75-1 cells; format: functional; details: read-out: ED50 (the source's name)
Monocyte [8] = assay: Inhibition of LPS-stimulated IL1 production in human monocytes; format: functional, cell-based
KB [9] = assay: Cytotoxicity against vinblastine-resistant human KB cells; format: functional; details: read-out: ED50 (the source's name)
Outline: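 The vinblastine-resistant KB-V1 line was tested both with and without added vinblastine in the cultured tumour-cell cytotoxicity panel. Results are reported as ED50.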

HT-1080 = assay: Cytotoxicity against human HT1080 cells; format: functional; details: read-out: ED50 (the source's name)
Micrococcus luteus [10] = assay: Antimicrobial activity against Micrococcus luteus at 1 ug; format: functional, organism-based; outline: as §1
A-431 = assay: Cytotoxicity against human A431 cells; format: functional; details: read-out: ED50 (the source's name)
Penicillium oxalicum [11] = assay: Antimicrobial activity against Penicillium oxalicum at 5 ug; format: functional; details: for zone of inhibition at 5 µg/disc: read-out: IZ; outline: as §1
Penicillium oxalicum [12] = assay: Antimicrobial activity against Penicillium oxalicum at 0.01 ug; format: functional; outline: as §1
Penicillium oxalicum [13] = assay: Antimicrobial activity against Penicillium oxalicum at 10 ug; format: functional; details: for zone of inhibition at 10 µg/disc: read-out: IZ; outline: as §1
[14] = Cytotoxicity against human MEL-2 cells; format: functional; details: MEL2, read-out: ED50 (the source's name)
KB [15] = assay: Cytotoxicity against human KB cells; format: functional; details: read-out: ED50 (the source's name)
Bacillus subtilis [16] = assay: Antimicrobial activity against Bacillus subtilis at 5 ug; format: functional, organism-based; outline: as §1
Plasmodium falciparum = assay: Antimalarial activity against chloroquine-sensitive Plasmodium falciparum D6 at 10 ug/ml; format: functional
Escherichia coli [17] = assay: Antimicrobial activity against Escherichia coli at 1 ug; format: functional, organism-based; outline: as §1
KB [18] = assay: Cytotoxicity against vinblastine-sensitive human KB cells; format: functional; details: read-out: ED50 (the source's name)
Micrococcus luteus [19] = assay: Antimicrobial activity against Micrococcus luteus at 5 ug; format: functional, organism-based; outline: as §1
Escherichia coli [20] = assay: Antimicrobial activity against Escherichia coli at 0.1 ug; format: functional, organism-based; outline: as §1
Bacillus subtilis [21] = assay: Antimicrobial activity against Bacillus subtilis at 10 ug; format: functional, organism-based; outline: as §1
LNCaP = assay: Cytotoxicity against human LNCAP cells; format: functional; details: read-out: ED50 (the source's name)
Penicillium oxalicum [22] = assay: Antimicrobial activity against Penicillium oxalicum at 0.1 ug; format: functional; details: for zone of inhibition at 0.1 µg/disc: read-out: IZ; outline: as §1
Micrococcus luteus [23] = assay: Antimicrobial activity against Micrococcus luteus at 10 ug; format: functional, organism-based; outline: as §1
Penicillium oxalicum [24] = assay: Antimicrobial activity against Penicillium oxalicum at 1 ug; format: functional; details: for zone of inhibition at 1 µg/disc: read-out: IZ; outline: as §1
[25] = Inhibition of PKC
[26] = target: Human immunodeficiency virus type 1 reverse transcriptase (Human immunodeficiency virus 1) (UniProt Q72547); assay: Inhibition of HIV1 RT at 200 uM
Outline: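 HIV-1 reverse transcriptase inhibition was measured in an ELISA-based system.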

[27] = system: Mycobacterium tuberculosis; assay: Antimycobacterial activity against Mycobacterium tuberculosis at 128 uM; format: functional, organism-based
Lu1 = assay: Cytotoxicity against human Lu1 cells; format: functional; details: read-out: ED50 (the source's name)
Mycobacterium avium = assay: Antimycobacterial activity against Mycobacterium avium at 128 uM; format: functional, organism-based
Micrococcus luteus [28] = assay: Antimicrobial activity against Micrococcus luteus at 0.1 ug; format: functional, organism-based; outline: as §1
[29] = Inhibition of TK assessed as residual activity at 200 ug/ml
Outline: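 The enzyme was tyrosine kinase p56lck, with test compounds at 200 μg/mL. The read-out is the remaining enzyme activity.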

Bacillus subtilis [30] = assay: Antimicrobial activity against Bacillus subtilis at 0.1 ug; format: functional, organism-based; outline: as §1
Penicillium oxalicum [31] = assay: Antimicrobial activity against Penicillium oxalicum at 1.6 ug; format: functional; details: read-out: IZ; outline: as §1
Penicillium oxalicum [32] = assay: Antimicrobial activity against Penicillium oxalicum at 0.8 ug; format: functional; details: read-out: IZ; outline: as §1

In the case of CCCCC1=C(Br)C(=C(Br)Br)OC1=O, the pIC50 (Monocyte [1]) was 5.52, the EC50 (P388) was greater than 5 µg/mL and the EC50 [2] was 12.4 µg/mL (≈ 31.9 µM). The Activity (Escherichia coli [3]) was “Active”, the EC50 [4] was greater than 20 µg/mL and the Activity (Escherichia coli [5]) was “Active”. The EC50 [6] was 6.4 µg/mL (≈ 16.5 µM), the Activity (Bacillus subtilis [7]) was “inactive” and the EC50 (ZR-75-1) was 8.6 µg/mL (≈ 22.1 µM). It also gave a pIC50 (Monocyte [8]) of 5.74, an EC50 (KB [9]) greater than 20 µg/mL and an EC50 (HT-1080) greater than 20 µg/mL. For the same molecule, the Activity (Micrococcus luteus [10]) was “inactive”, the EC50 (A-431) was 10.5 µg/mL (≈ 27 µM) and the zone of inhibition at 5 µg/disc (Penicillium oxalicum [11]) was 13 mm. The Activity (Penicillium oxalicum [12]) was “inactive”, the zone of inhibition at 10 µg/disc (Penicillium oxalicum [13]) was 11 mm and the EC50 [14] was 4.2 µg/mL (≈ 10.8 µM). For the same molecule, the EC50 (KB [15]) was greater than 20 µg/mL, the Activity (Bacillus subtilis [16]) was “Active” and the Activity (Plasmodium falciparum) was greater than 50%. For the same molecule, the Activity (Escherichia coli [17]) was “inactive”, the EC50 (KB [18]) was greater than 20 µg/mL and the Activity (Micrococcus luteus [19]) was “Active”. The Activity (Escherichia coli [20]) was “inactive”, the Activity (Bacillus subtilis [21]) was “Active” and the EC50 (LNCaP) was 9.3 µg/mL (≈ 23.9 µM). For the same molecule, the zone of inhibition at 0.1 µg/disc (Penicillium oxalicum [22]) was 1 mm, the Activity (Micrococcus luteus [23]) was “Active” and the zone of inhibition at 1 µg/disc (Penicillium oxalicum [24]) was 8 mm. For the same molecule, the pIC50 [25] was no more than 3.70.
With CCC[C@@H](OC(C)=O)C1=C(Br)/C(=C/Br)OC1=O the pIC50 (Monocyte [1]) was 5.52, the Activity (Escherichia coli [3]) was “inactive” and the Activity (Escherichia coli [5]) was “Active”. For the same molecule, the Activity (Bacillus subtilis [7]) was “Active”, the EC50 (ZR-75-1) was 1.6 µg/mL (≈ 4.35 µM) and the pIC50 (Monocyte [8]) was 5.89. For the same molecule, the EC50 (KB [9]) was 1 µg/mL (≈ 2.72 µM), the Activity (Micrococcus luteus [10]) was “Active” and the Activity [26] was “inactive”. The zone of inhibition at 5 µg/disc (Penicillium oxalicum [11]) was 15 mm, the Activity (Penicillium oxalicum [12]) was “inactive” and the Activity [27] was “inactive”. The EC50 (Lu1) was 1.7 µg/mL (≈ 4.62 µM), the pIC50 (Mycobacterium avium) was 3.46 and the zone of inhibition at 10 µg/disc (Penicillium oxalicum [13]) was 16 mm. The EC50 (KB [15]) was 0.8 µg/mL (≈ 2.17 µM), the Activity (Bacillus subtilis [16]) was “Active” and the Activity (Plasmodium falciparum) was greater than 50%. The Activity (Escherichia coli [17]) was “inactive”, the Activity (Micrococcus luteus [28]) was “inactive” and the EC50 (KB [18]) was 2.1 µg/mL (≈ 5.71 µM). The Activity (Micrococcus luteus [19]) was “Active”, the Activity (Escherichia coli [20]) was “inactive” and the Activity (Bacillus subtilis [21]) was “Active”. For the same molecule, the EC50 (LNCaP) was 0.5 µg/mL (≈ 1.36 µM), the zone of inhibition at 0.1 µg/disc (Penicillium oxalicum [22]) was 7 mm and the Activity (Micrococcus luteus [23]) was “Active”. For the same molecule, the zone of inhibition at 1 µg/disc (Penicillium oxalicum [24]) was 11 mm and the pIC50 [25] was 4.17.
In the case of CCC[C@@H](O)C1=C(Br)/C(=C/Br)OC1=O, the pIC50 (Monocyte [1]) was 5.82, the Activity (Escherichia coli [3]) was “Active” and the Activity [29] was 3.4%. For the same molecule, the Activity (Escherichia coli [5]) was “Active”, the Activity (Bacillus subtilis [7]) was “Active” and the EC50 (ZR-75-1) was less than 0.1 µg/mL. The pIC50 (Monocyte [8]) was 6.22, the EC50 (KB [9]) was 0.1 µg/mL (≈ 0.307 µM) and the Activity (Micrococcus luteus [10]) was “Active”. For the same molecule, the Activity [26] was “inactive”, the Activity (Bacillus subtilis [30]) was “Active” and the zone of inhibition at 5 µg/disc (Penicillium oxalicum [11]) was 26 mm. For the same molecule, the Activity (Penicillium oxalicum [12]) was “inactive”, the Activity [27] was “inactive” and the EC50 (Lu1) was 0.3 µg/mL (≈ 0.92 µM). For the same molecule, the pIC50 (Mycobacterium avium) was 3.46, the zone of inhibition at 10 µg/disc (Penicillium oxalicum [13]) was 27 mm and the EC50 (KB [15]) was 0.4 µg/mL (≈ 1.23 µM). The Activity (Bacillus subtilis [16]) was “Active”, the Activity (Plasmodium falciparum) was greater than 50% and the Activity (Escherichia coli [17]) was “Active”. The Activity (Micrococcus luteus [28]) was “inactive”, the EC50 (KB [18]) was 3.4 µg/mL (≈ 10.4 µM) and the Activity (Micrococcus luteus [19]) was “Active”. The Activity (Bacillus subtilis [21]) was “Active”, the EC50 (LNCaP) was 0.2 µg/mL (≈ 0.614 µM) and the zone of inhibition at 0.1 µg/disc (Penicillium oxalicum [22]) was 6 mm. For the same molecule, the Activity (Micrococcus luteus [23]) was “Active”, the zone of inhibition at 1 µg/disc (Penicillium oxalicum [24]) was 20 mm and the pIC50 [25] was 4.12.
Work on Clc1ccc(COC(Cn2ccnc2)c2ccc(Cl)cc2Cl)c(Cl)c1 (stereo not drawn) [MICONAZOLE] yielded a zone of inhibition at 1.6 µg/disc (Penicillium oxalicum [31]) of 5 mm and a zone of inhibition at 0.8 µg/disc (Penicillium oxalicum [32]) of 3 mm.
For CCC[C@@H](OC(C)=O)C1=C(Br)[C@@](CI)(OC)OC1=O, the Activity (Escherichia coli [3]) was “inactive”, the Activity (Escherichia coli [5]) was “inactive” and the Activity (Bacillus subtilis [7]) was “inactive”. For the same molecule, the EC50 (ZR-75-1) was 7.9 µg/mL (≈ 17.7 µM), the EC50 (KB [9]) was 7.1 µg/mL (≈ 15.9 µM) and the Activity (Micrococcus luteus [10]) was “inactive”. The Activity [26] was “inactive”, the Activity (Bacillus subtilis [30]) was “inactive” and the Activity (Penicillium oxalicum [11]) was “inactive”. For the same molecule, the Activity [27] was “inactive”, the EC50 (Lu1) was greater than 20 µg/mL and the pIC50 (Mycobacterium avium) was 3.46. The Activity (Penicillium oxalicum [13]) was “inactive”, the EC50 (KB [15]) was 2.4 µg/mL (≈ 5.37 µM) and the Activity (Bacillus subtilis [16]) was “inactive”. The Activity (Plasmodium falciparum) was greater than 50%, the Activity (Escherichia coli [17]) was “inactive” and the Activity (Micrococcus luteus [28]) was “inactive”. The EC50 (KB [18]) was 4.1 µg/mL (≈ 9.17 µM), the Activity (Micrococcus luteus [19]) was “Active” and the Activity (Escherichia coli [20]) was “inactive”. For the same molecule, the Activity (Bacillus subtilis [21]) was “inactive”, the EC50 (LNCaP) was 12.9 µg/mL (≈ 28.9 µM) and the Activity (Penicillium oxalicum [22]) was “inactive”. The Activity (Micrococcus luteus [23]) was “Active” and the Activity (Penicillium oxalicum [24]) was “inactive”.
